This note sets out measurements from ChEMBL document CHEMBL1146511, “Cytotoxic compounds from Mundulea chapelieri from the Madagascar Rainforest” (J Nat Prod, 2004).

What is called IC50 is the midpoint of a concentration-inhibition curve. Read a high IC50 as weaker potency.

In brackets after ≈: the same amount, converted by molar mass.

This test deals with A2780. The test is described as follows: Cytotoxicity against human A2780 cells. The test is classed as functional, cell-based. Put shortly:
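A2780 human ovarian cancer cells; growth-inhibition assay run per an earlier published protocol, with actinomycin D as positive control; value is the concentration that inhibited growth by 50% (IC50).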
As for `COc1c(-c2coc3cc4c(cc3c2=O)C=CC(C)(C)O4)ccc2c1C=CC(C)(C)O2` [MUNETONE], the midpoint of inhibition, the IC50, lay at 20 µg/mL (≈ 48 µM).

Compound `CC(C)=CCc1c2c(c(O)c3c1O[C@H](c1ccccc1)[C@@H](O)C3=O)C=CC(C)(C)O2` [MUNDULINOL] displayed an IC50 of 25 µg/mL (≈ 61.5 µM).

The compound `C=C(C)[C@H]1Cc2c(ccc3c2O[C@@H]2COc4cc(OC)c(OC)cc4[C@@H]2C3=O)O1` [ROTENONE] showed a 50% inhibitory concentration (IC50) of 0.7 µg/mL (≈ 1.77 µM).

Take `COc1cc(OC)c2c(c1CC=C(C)C)O[C@H](c1ccccc1)CC2=O` [CANDIDONE]: the IC50 amounted to 23 µg/mL (≈ 65.3 µM).

In the case of `C=C[C@@]1(C)C[C@@H](OC(C)=O)[C@H](C(C)(C)O)C[C@@H]1C(=C)C`, the 50% inhibitory concentration (IC50) was 17 µg/mL (≈ 60.6 µM).

Compound `C=C(C)[C@H]1Cc2c(ccc3c2O[C@@H]2COc4cc(OC)c(OC)cc4[C@]2(O)C3=O)O1` [ROTENOLONE] displayed an IC50 of 0.5 µg/mL (≈ 1.22 µM).

`COc1c(-c2coc3cc4c(cc3c2=O)CC(O)C(C)(C)O4)ccc2c1C=CC(C)(C)O2` (stereo unspecified) [MUNDULONE] registered an IC50 of 13 µg/mL (≈ 29.9 µM).

For `COc1cc2c(cc1OC)[C@]1(O)C(=O)c3ccc4c(c3O[C@@H]1CO2)C=CC(C)(C)O4` [TEPHROSIN], the IC50 stood at 9.1 µg/mL (≈ 22.2 µM).

In the case of `CC1(C)C=Cc2c(c3c(c4c2O[C@H](c2ccccc2)[C@@H](O)C4=O)OC(C)(C)C=C3)O1`, 20 µg/mL (≈ 49.4 µM) corresponded to half-maximal inhibition (IC50).

Consider `CC(C)=CCc1c(O)c2c(c3c1OC(C)(C)C=C3)O[C@H](c1ccccc1)[C@@H](O)C2=O` [ISOMUNDULINOL], for which the 50% inhibitory concentration (IC50) worked out at 18 µg/mL (≈ 44.3 µM).

Turning to `CC1(C)C=Cc2c(c3c(c4c2O[C@H](c2ccccc2)CC4=O)OC(C)(C)C=C3)O1`, the midpoint of inhibition, the IC50, lay at 33 µg/mL (≈ 85 µM).
